The values that follow come from ChEMBL document CHEMBL4270594, “Design, synthesis and pharmacological evaluation of new 3-(1H-benzimidazol-2-yl)quinolin-2(1H)-one derivatives as potential antitumor agents” (Eur J Med Chem, 2018).

In test [1] the test system is BEL-7404 tumor cell line. The test is described as follows: Antitumor activity against human Bel7404 cells xenografted in Balb/c nude mouse assessed as tumor growth inhibition at 25 mg/kg, ip bid for 20 days measured on day 21 post last dose relative to control. It counts as functional. Conditions: BEL-7404, ip, read-out: TGI. In general terms: A xenograft is tissue or cells of one species grown in another, often human tumour cells in immunodeficient mice.

The subject of test [2] is BEL-7404 tumor cell line. Nature of the test: Antitumor activity against human Bel7404 cells xenografted in Balb/c nude mouse assessed as relative tumor volume increment rate at 50 mg/kg, ip bid for 20 days measured on day 21 post last dose relative to control. It counts as functional.
Test [3] relates to BEL-7404 tumor cell line. The test is described as follows: Antitumor activity against human Bel7404 cells xenografted in Balb/c nude mouse assessed as tumor growth inhibition at 50 mg/kg, ip bid for 20 days measured on day 21 post last dose relative to control. Conditions: BEL-7404, ip, read-out: TGI. The format is functional.
For test [4], the system named is Mus musculus. The test is described as follows: Downregulation of APAF-1 protein expression in tumor tissues of Balb/c nude mouse xenografted with human Bel7404 cells at 25 to 50 mg/kg, ip bid for 20 days measured on day 21 by Western blot analysis. It counts as functional, organism-based.
For test [5], the system named is Mus musculus. The test is described as follows: Effect on caspase-3 protein expression in tumor tissues of Balb/c nude mouse xenografted with human Bel7404 cells at 25 to 50 mg/kg, ip bid for 20 days measured on day 21 by Western blot analysis. The format is functional, organism-based.
The subject of test [6] is BEL-7404 tumor cell line. The test is described as follows: Antitumor activity against human Bel7404 cells xenografted in Balb/c nude mouse assessed as relative tumor volume increment rate at 25 mg/kg, ip bid for 20 days measured on day 21 post last dose relative to control. The format is functional.
Test [7] concerns Mus musculus. Nature of the test: Downregulation of PARP protein expression in tumor tissues of Balb/c nude mouse xenografted with human Bel7404 cells at 25 to 50 mg/kg, ip bid for 20 days measured on day 21 by Western blot analysis. The format is functional, organism-based.
Test [8] deals with BEL-7404 tumor cell line. Nature of the test: Cell cycle arrest in human Bel7404 cells assessed as accumulation at G1-phase at 9 uM after 48 hrs by propidium iodide staining based flow cytometry (reference value: 59.16%). It counts as functional. (In general: Flow cytometry measures light scatter and fluorescence of single cells or particles in a stream.)
Test [9] relates to BEL-7404 tumor cell line. Nature of the test: Cell cycle arrest in human Bel7404 cells assessed as accumulation at G2-phase at 9 uM after 48 hrs by propidium iodide staining based flow cytometry (reference value: 18.84%). The format is functional.
Test [10] relates to BEL-7404 tumor cell line. Nature of the test: Antitumor activity against human Bel7404 cells xenografted in Balb/c nude mouse assessed as induction of necrosis at 25 to 50 mg/kg, ip for 20 days measured on day 21 post last dose by hematoxylin and eosin staining based microscopic method. The format is functional, organism-based.
Test [11] concerns Mus musculus. The test is described as follows: Upregulation of Bax protein expression in tumor tissues of Balb/c nude mouse xenografted with human Bel7404 cells at 25 to 50 mg/kg, ip bid for 20 days measured on day 21 by Western blot analysis. It counts as functional, organism-based.
In test [12] the test system is HepG2. The test is described as follows: Induction of ROS in human HepG2 cells at 6 to 10 uM by DCFH-DA staining based fluorescence microscopic method. It counts as functional, cell-based.
The subject of test [13] is HepG2. Nature of the test: Cell cycle arrest in human HepG2 cells assessed as accumulation at S-phase at 10 uM after 48 hrs by propidium iodide staining based flow cytometry (reference value: 30.49%). The format is functional.
The test system of test [14] is HepG2. Nature of the test: Cell cycle arrest in human HepG2 cells assessed as accumulation at G1-phase at 6 uM after 48 hrs by propidium iodide staining based flow cytometry (reference value: 50.47%). It counts as functional.
Test [15] concerns HepG2. Nature of the test: Downregulation of Cyclin-B1 protein expression in human HepG2 cells at 6 to 10 uM after 12 hrs by Western blot analysis. It counts as functional, cell-based. A general note: Immunoblotting shows a protein as a band on a membrane.
The test system of test [16] is HepG2. Nature of the test: Cell cycle arrest in human HepG2 cells assessed as accumulation at G2-phase at 10 uM after 48 hrs by propidium iodide staining based flow cytometry (reference value: 19.04%). It counts as functional.
For test [17], the system named is HepG2. The test is described as follows: Downregulation of Bcl2 protein expression in human HepG2 cells at 6 to 10 uM after 12 hrs by Western blot analysis. The format is functional, cell-based.
Test [18] concerns HepG2. Nature of the test: Induction of intracellular calcium level in human HepG2 cells at 6 to 10 uM after 24 hrs by Fluo3-AM staining based fluorescence microscopic method. The format is functional, cell-based.
Test [19] relates to HepG2. Nature of the test: Cell cycle arrest in human HepG2 cells assessed as accumulation at S-phase at 6 uM after 48 hrs by propidium iodide staining based flow cytometry (reference value: 30.49%). The format is functional.
The test system of test [20] is HepG2. The test is described as follows: Induction of apoptosis in human HepG2 cells assessed as early apoptotic cells at 8 uM after 24 hrs by Annexin V-FITC/ propidium iodide staining based flow cytometry (reference value: 6.5%). The format is functional.
For test [21], the system named is HepG2. The test is described as follows: Upregulation of p53 protein expression in human HepG2 cells at 8 uM after 12 hrs by Western blot analysis. It counts as functional, cell-based.
In test [22] the test system is Mus musculus. Nature of the test: Upregulation of PARP protein expression in tumor tissues of Balb/c nude mouse xenografted with human NCI-H460 cells at 25 to 50 mg/kg, ip bid for 13 days measured on day 14 by Western blot analysis. It counts as functional, organism-based. In outline: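 Tumors from NCI-H460 xenografted BALB/c nude mice (25 or 50 mg/kg, vehicle 5% DMSO in saline) collected at day 14; protein levels in tumor tissue determined by western blot versus vehicle control.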

Test [23] deals with HepG2. Nature of the test: Induction of apoptosis in human HepG2 cells after 24 hrs by Annexin V-FITC/ propidium iodide staining based flow cytometry. The format is functional, cell-based.
The subject of test [24] is HepG2. Nature of the test: Induction of apoptosis in human HepG2 cells assessed as live cells at 8 uM after 24 hrs by Annexin V-FITC/ propidium iodide staining based flow cytometry (reference value: 91.31%). It counts as functional.
In test [25] the test system is HepG2. Nature of the test: Induction of apoptosis in human HepG2 cells assessed as pycnosis at 6 to 10 uM after 12 hrs by acridine orange/ethidium bromide staining based fluorescence microscopic method. The format is functional, cell-based. The method, boiled down: (§1)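 HepG2 cells stained with acridine orange/ethidium bromide and examined by fluorescence microscopy; nuclei scored as yellow/green or orange, with pycnosis, membrane blebbing and cell budding taken as apoptotic morphology.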

Test [26] has as its system HepG2. Nature of the test: Upregulation of caspase-3 protein expression in human HepG2 cells at 6 to 10 uM after 12 hrs by Western blot analysis. The format is functional, cell-based. The method, boiled down:
(§2)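 HepG2 cell lysates after compound treatment analyzed by western blot for the target protein, compared with untreated negative control.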

Test [27] concerns HepG2. Nature of the test: Induction of ROS in human HepG2 cells at 6 to 10 uM by DAPI staining based fluorescence microscopic method. The format is functional, cell-based.
Test [28] has as its system HepG2. The test is described as follows: Cell cycle arrest in human HepG2 cells assessed as accumulation at G2-phase at 8 uM after 48 hrs by propidium iodide staining based flow cytometry (reference value: 19.04%). It counts as functional.
Test [29] concerns HepG2. Nature of the test: Cell cycle arrest in human HepG2 cells assessed as accumulation at G1-phase at 10 uM after 48 hrs by propidium iodide staining based flow cytometry (reference value: 50.47%). It counts as functional.
In test [30] the test system is HepG2. The test is described as follows: Upregulation of p53 protein expression in human HepG2 cells at 6 to 10 uM after 12 hrs by Western blot analysis. The format is functional, cell-based. The method, boiled down: as §2
The test system of test [31] is HepG2. The test is described as follows: Induction of apoptosis in human HepG2 cells assessed as membrane blebbing at 6 to 10 uM after 12 hrs by acridine orange/ethidium bromide staining based fluorescence microscopic method. The format is functional, cell-based. The method, boiled down:
as §1

Test [32] relates to HepG2. The test is described as follows: Downregulation of CDK1 protein expression in human HepG2 cells at 6 to 10 uM after 12 hrs by Western blot analysis. It counts as functional, cell-based.
For test [33], the system named is HepG2. The test is described as follows: Cell cycle arrest in human HepG2 cells assessed as accumulation at G2-phase at 6 uM after 48 hrs by propidium iodide staining based flow cytometry (reference value: 19.04%). The format is functional.

The source made the active and inactive calls. No cut-off for these calls is given here.

`O=c1[nH]c2cc3c(cc2cc1-c1nc2cc(Cl)ccc2[nH]1)OCO3`: in the test with BEL-7404 tumor cell line [1], the inhibition in vivo at 25 mg/kg stood at 41.2%. Also, the T/C was 44.8% in the test on BEL-7404 tumor cell line [2] and 51.5% with BEL-7404 tumor cell line [6]. For the same compound, the inhibition in vivo at 50 mg/kg with BEL-7404 tumor cell line [3] stood at 44.9%. The outcome with Mus musculus [4], with Mus musculus [7] and with BEL-7404 tumor cell line [10] was Active. In addition, the result in the test on Mus musculus [5] and in the test on Mus musculus [11] was inactive. Moreover, the values for the Activity in the test on BEL-7404 tumor cell line [8] and in the test on BEL-7404 tumor cell line [9] were 45.76% and 30.58%, respectively.
As for `O=c1[nH]c2ccccc2cc1-c1nc2cc(Cl)ccc2[nH]1`, the outcome in the test with HepG2 [12], in the test with HepG2 [15], in the test on HepG2 [17], in the test with HepG2 [18], in the test on HepG2 [21] and with Mus musculus [22] was Active. For the same compound, the result in the test on HepG2 [25], with HepG2 [26], in the test on HepG2 [27], with HepG2 [30], with HepG2 [31] and in the test on HepG2 [32] was Active. For the same compound, the Activity with HepG2 [13] is 27.24%; in the test on HepG2 [14], 41.52%; in the test on HepG2 [16] it was 49.1%; in the test with HepG2 [19], 29.48%; in the test on HepG2 [20], 35.9%; in the test with HepG2 [23], “Dose-dependent effect”. The Activity with HepG2 [24] was determined as 53.37%; in the test on HepG2 [28], 39.71%; in the test on HepG2 [29] it was 23.66%; in the test on HepG2 [33] it was 39%.

By T/C is commonly meant the ratio of treated to control.
